Results gathered from unrelated publications.
Each line is one published result; the experiments were not run side by side.
Target: Cytochrome P450 2C9 (CYP2C9, Homo sapiens, UniProt P11712)
Read-out: enzyme activity
Mode: inhibitor

For `NC(=O)C1CCCN1C(=O)Cc1ccc(N(CCCO)Cc2cnc3nc(N)nc(N)c3n2)cc1` (stereo not shown), the inhibition was -3.91% (luciferase; 10 µM).
`O=C(Nc1c2c(cc3c1CCC3)CCC2)NS(=O)(=O)/C=C/c1nccs1` has an inhibition of 21.4% (human, liver microsomes; 2 µM, pH 7.4).
For `CCc1cc(/C(C)=N/OCc2ccc(C3CCCCC3)c(C(F)(F)F)c2)ccc1CN1CC(C(=O)O)C1`, the inhibition was 43.2% (human, liver microsomes; 200 µM, 20 min).
The inhibition of `C=C[C@H]1C[N@@]2CC[C@H]1C[C@@H]2[C@@H](O)c1ccnc2ccc(OC)cc12` is reported as 15% (human, liver microsomes; 10 µM).
`COC(=O)C1CCN(C(=O)c2cccc(NCc3cnc4nc(N)nc(N)c4n3)c2)CC1` has an inhibition of -4.69% (luciferase; 10 µM).
The IC50 of `CC(=O)c1cccc(OCc2cc(C(=O)N(C)[C@@H](C)c3ccccn3)no2)c1` is reported as 6.3 µM (human, liver microsomes).
For `Cc1cccc(F)c1N1CCC(N2Cc3cn(CC(C)(F)F)nc3N(Cc3ccccc3C(F)(F)F)C2=O)CC1`, the IC50 was greater than 10 µM (human, liver microsomes).
For `O=C(NS(=O)(=O)c1ccc(Br)s1)c1ccc(Cl)cc1Cl`, the Ki was 0.1 µM (human, liver microsomes).
`NC(=O)C1CCN(C(=O)Cc2ccc(N(CCCO)Cc3cnc4nc(N)nc(N)c4n3)cc2)CC1` has an inhibition of -7.8% (luciferase; 10 µM).
For `CC(=O)N1CCN(c2ccc(OCC3COC(Cn4ccnc4)(c4ccc(Cl)cc4Cl)O3)cc2)CC1` (stereo not shown), the inhibition was 24% (human, liver microsomes; 1 µM).
The inhibition of `C=CC(=O)Nc1cc(Nc2nccc(Nc3cc(Cl)c(F)cc3C(C)(C)O)n2)c(OC)cc1N1CC[C@@H](N(C)C)C1` is reported as less than 20% (human, liver microsomes; 10 µM).
`O=C(N[C@H](Cc1c[nH]c2ccccc12)C(=O)Nc1ccncc1)c1ccc(-c2cc(F)ccc2F)cc1F` has an inhibition of 92% (human, liver microsomes; 1 µM).
For `CC1(CO)C(O[C@@H]2O[C@H](C(=O)O)[C@@H](O)[C@H](O)[C@H]2O)CC[C@@]2(C)C1CC[C@]1(C)C2CC=C2[C@H]3CC(C)(C)[C@H](O)[C@@H](O)[C@]3(CO)[C@H](O)C[C@]21C` (stereo partly shown), the IC50 was greater than 90 µg/mL (mass spectrometry; human, liver microsomes).
